Assay outcomes from PubChem BioAssay.
Compounds with a hit are over-represented: about 2.3% of the library has one in this group of screens.
TAAR1 agonist: human TAAR1 agonists, primary screen, Fluo-8 calcium fluorescence, CHO RD-HGA16 cells; Trace amine-associated receptor 1 (Homo sapiens), Q96RJ0; 360,000 compounds, 0.99% hits; activation, % at 3 µM; vehicle wells 0%, saturating PEA agonist 100%;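 active = activation above the mean activation of all test compounds in the run plus 3 SD, cut at about 38% in these data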
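test system = CHO RD-HGA16 cells carrying human TAAR1 plus Gα16 | schedule = 17-24 h seeding, 75 min 37 °C dye, 30 min RT | compound dosing = 3 µM single concentration | control set = DMSO and PEA EC100 | replicates = n 1 | signal = Fluo-8 fluorescence, 5 s baseline then 140 s kinetic read | measure = percent activation vs PEA EC100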
OXTR potentiate: human OXTR potentiators, primary screen, fluorescence, CHO-OTR cells, Fluo-8 calcium; Oxytocin receptor (Homo sapiens), P30559; Fluo-8 calcium fluorescence, potentiator mode; 0% = oxytocin EC15, 100% = EC100; activation, % at 3 µM; 320,000 compounds, 0.061% hits; AID 2445, 2010;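 active = activation above that plate's cutoff, the mean activation of tested compounds plus 3 SD, cut at about 6.6% in these data, passing the limit was not always enough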;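 also: 100% uses oxytocin at 75 nM as the full agonist control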
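Assay system: CHO-OTR cells, human receptor / Also added: oxytocin at about EC15, sub-maximal agonist stimulus / Dosing: single dose, 3.0 µM nominal final compound concentration / Incubation: 6 min pre-incubation, 100 s read / Technique: Fluo-8 calcium dye fluorescence / Read-out: % activation vs EC15 and EC100 oxytocin / Benchmarks: EC15 oxytocin low, 75 nM oxytocin high / Replicates: singlicate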
V1aR counter: agonists of human V1a receptor, primary screen, counter-screen for OXTR agonist project, fluorescence, CHO-V1R cells. Fluo-8 calcium fluorescence, agonist mode; 0% DMSO, 100% 3 nM vasopressin. 320,000 compounds, 0.25% hits. activation, % at 3 µM. Vasopressin V1a receptor (Homo sapiens), P37288;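 active = activation above the mean activation of all tested compounds plus 3 SD, per screening run, cut at about 20% in these data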;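 also: signal is peak over basal fluorescence ratio across a 100 second FLIPR read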
Target sequence (P37288 whole entry, looked up): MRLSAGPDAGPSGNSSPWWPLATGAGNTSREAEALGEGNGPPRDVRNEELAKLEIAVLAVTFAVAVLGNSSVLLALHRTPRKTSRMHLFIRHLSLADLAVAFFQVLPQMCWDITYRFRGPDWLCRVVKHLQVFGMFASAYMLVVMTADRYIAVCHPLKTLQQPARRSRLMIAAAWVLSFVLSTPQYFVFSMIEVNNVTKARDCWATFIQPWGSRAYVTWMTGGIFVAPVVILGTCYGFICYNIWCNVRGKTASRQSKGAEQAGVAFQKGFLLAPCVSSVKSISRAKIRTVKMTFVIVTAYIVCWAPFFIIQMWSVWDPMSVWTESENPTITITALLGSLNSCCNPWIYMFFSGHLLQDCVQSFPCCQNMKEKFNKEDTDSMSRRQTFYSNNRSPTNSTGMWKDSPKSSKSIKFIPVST
OXTR agonist: human OXTR agonists, primary screen, fluorescence, CHO-OTR cells, Fluo-8 calcium. Oxytocin receptor (Homo sapiens), P30559. Fluo-8 calcium fluorescence; normalized: DMSO 0%, oxytocin 100%. activation, % at 3 µM. 320,000 compounds, 0.32% hits. AID 2435, 2010;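 active = activation above the mean of all tested compounds plus 3 SD, cutoff set per screening run, cut at about 20% in these data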;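 also: peak over basal fluorescence ratio from a 100 s FLIPR kinetic read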
TAAR1 antag: human TAAR1 antagonists, primary screen, Fluo-8 calcium fluorescence, CHO RD-HGA16 cells. AID 624466, 2012. Trace amine-associated receptor 1 (Homo sapiens), Q96RJ0. inhibition, % at 3 µM. 360,000 compounds, 1.5% hits. antagonist;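 active = inhibition above a per-plate cutoff, the mean inhibition of test compounds on that plate plus 3 SD, cut at about 49% in these data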;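 also: 0% = DMSO plus EC80 beta-PEA response and 100% = DMSO alone without agonist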
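Assay system: RD-HGA16 CHO cells with stable hTAAR1 and Gα16 / Reagent: EC80 β-phenethylamine stimulus / Doses: 3 µM, single point / Timing: dye loading 75 min at 37 °C, then 30 min room temperature / Measured by: Fluo-8 intracellular calcium dye fluorescence, real-time kinetic reads / Controls: vehicle wells and EC80 agonist wells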
TAAR1 ag conf: human TAAR1 agonists, retest of hits, confirmation, Fluo-8 calcium fluorescence, CHO RD-HGA16 cells | shares compounds with TAAR1 agonist | scaled: DMSO 0%, maximal phenethylamine 100% | activation, % at 3 µM | 2,400 compounds, 82% hits;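 active = activation above a cutoff set at the run's mean compound activation plus 3 SD, cut at about 39% in these data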
Ga16 nonsel ag: nonselective calcium mobilization agonists, CHO-Ga16 cells, counter-screen for hTAAR1 agonist project, cell-based, fluorescence, CHO-Ga16 parental line; 2,400 compounds, 50% hits; Fluo-8 calcium fluorescence; normalized to maximal ATP response, DMSO zero; activation, % at 3 µM; AID 651787, 2012; shares compounds with TAAR1 agonist;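 active = activation above the run cutoff, the mean activation over all tested wells plus 3 SD, cut at about 12% in these data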;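 also: 0% = DMSO wells and 100% = maximal ATP response on the peak over basal ratio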
TAAR1 desens: TAAR1 desensitization by agonist hits, confirmation, counter-screen for TAAR1 agonist project, cell-based, fluorescence, tachyphylaxis; 2,400 compounds, 46% hits; CHO RD-HGA16 hTAAR1, Fluo-8 calcium, beta-PEA response inhibition; inhibition, % at 3 µM; shares compounds with TAAR1 agonist;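 active = inhibition above the run cutoff, the mean inhibition of all test compounds plus 3 SD, cut at about 49% in these data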;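 also: beta-PEA stimulus applied at its EC80; loss of beta-PEA calcium signal after compound pretreatment read as receptor desensitization; 0% = DMSO with beta-PEA at EC80 and 100% = DMSO alone without agonist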
Ga16 nonsel ant: inhibition of ATP-evoked calcium response in CHO-Ga16 cells, counter-screen for TAAR1 agonist project, cell-based, fluorescence; inhibition, % at 3 µM; AID 651952, 2012; 2,400 compounds, 39% hits; CHO-Ga16 ATP-induced calcium, Fluo-8 fluorescence; shares compounds with TAAR1 agonist;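 active = inhibition above the plate's mean compound inhibition plus 3 SD, computed per plate, cut at about 22% in these data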;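 also: 0% = EC80 ATP with DMSO and 100% = DMSO wells without ATP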
The depositor's hits bear a star; · = no result shown.

SMILES	TAAR1 agonist	OXTR potentiate	V1aR counter	OXTR agonist	TAAR1 antag	TAAR1 ag conf	Ga16 nonsel ag	TAAR1 desens	Ga16 nonsel ant
O=C1NC(=S)N(c2ccc(Br)cc2)C(=O)/C1=C/N1CCN(C(=O)c2ccco2)CC1	32.2	-19.1	2.4	2.3	10.8	·	·	·	·
Cc1cccc(N2C(=O)/C(=C/N3CCN(C(=O)c4ccco4)CC3)C(=O)NC2=S)c1	49.1*	-8.1	1.0	0.5	-13.7	60.7*	0.4	3.8	4.5
Fc1cccc(-c2ccc3c(c2)CNCc2cnnn2-3)c1	-1.8	·	·	·	-0.8	·	·	·	·
CCOC(=O)C(O)(c1ccc(NC(=O)Oc2ccccc2)cc1)C(F)(F)F (configuration not stated)	3.6	-3.8	0.7	-0.6	5.8	·	·	·	·
Cc1ccc(N2C(=O)/C(=C/N3CCN(C(=O)c4ccco4)CC3)C(=O)NC2=S)cc1C	56.1*	-0.9	0.8	1.1	-7.2	73.4*	0.6	5.9	1.9
O=C1NC(=S)N(c2ccccc2)C(=O)/C1=C/c1ccco1	1.8	-22.1	4.6	2.7	8.2	·	·	·	·
CCN(CC)c1ccc(/C=C2/C(=O)NC(=O)N(Cc3ccco3)C2=O)cc1	44.9*	-5.2	0.8	1.9	20.7	66.1*	30.0*	41.4	34.3*
O=C(O)C1C2c3ccccc3C(O)C1(C(=O)O)c1ccccc12 (configuration not stated)	6.5	·	·	·	-16.0	·	·	·	·
Cc1cc(OCC(=O)N2CCC(C(=O)O)CC2)c2c3c(c(=O)oc2c1)CCC3	-0.2	-5.9	0.6	0.4	-2.5	·	·	·	·
CCOC(=O)C(O)(c1ccc(NC(=S)NC(=O)c2ccc(Cl)cc2Cl)cc1)C(F)(F)F (configuration not stated)	78.3*	-15.0	33.8*	50.6*	79.2*	74.5*	44.9*	93.1*	73.2*
CCOC(=O)C(O)(c1ccc(NC(=S)NC(=O)c2ccc(Cl)cc2Cl)c(C)c1)C(F)(F)F (configuration not stated)	76.1*	-12.6	34.2*	32.0*	99.2*	95.8*	55.7*	106.6*	84.6*
CC(=O)O[C@H]1CC[C@@]2(C)[C@H](C1)C(=O)C[C@H]1[C@@H]3CC[C@@H]4[C@@H](CN5C[C@@H](C)CC[C@H]5[C@@]4(C)O)[C@@H]3C[C@@H]12	-1.5	-9.0	0.5	-0.4	-1.9	·	·	·	·
COC(=O)C1=C(c2ccc(OCc3ccccc3)cc2)C[C@@H]2CC[C@H]1N2C(=O)NC1CCN(Cc2ccccc2)CC1	·	-9.0	6.7	14.8	·	·	·	·	·
CCN(CC)c1ccc(/C=C/[N+](=O)[O-])cc1	226.6*	-17.5	72.6*	41.6*	89.8*	50.7*	58.1*	50.6*	58.8*
COc1cc(/C=C/[N+](=O)[O-])ccc1O	14.2	9.4	3.0	0.6	5.7	·	·	·	·
